FLuc stim CS: affects firefly luciferase, flagging false hits in luciferase stimulation screens | 200,000 tested, under 10 active | ATPlite luciferase biochemical, luminescence, 10 min; 0 = ATP-free wells, 1 = DMSO control | activation factor at 10 µM;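 active means luciferase activation factor, scaled between plate controls, of at least 2 with compound at 10 µM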
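Assay system: Luciferase/luciferin detection reagent, cell-free biochemical luciferase assay / Also added: ATP substrate / Schedule: 10 min at ambient temperature / Measured by: luminescence measurement of luciferase light output / Benchmarks: low control with PBS replacing ATP, high control enzyme plus ATP without compound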
ABCG2 inh: blocks JC-1 efflux by human ABCG2 transporter | IgMXP3 cells, flow cytometry | inhibition, % at 6.6 µM | actives 0.1% (n = 190,000);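 active means inhibition above 80%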
Target sequence (Q9UNQ0 whole entry, looked up): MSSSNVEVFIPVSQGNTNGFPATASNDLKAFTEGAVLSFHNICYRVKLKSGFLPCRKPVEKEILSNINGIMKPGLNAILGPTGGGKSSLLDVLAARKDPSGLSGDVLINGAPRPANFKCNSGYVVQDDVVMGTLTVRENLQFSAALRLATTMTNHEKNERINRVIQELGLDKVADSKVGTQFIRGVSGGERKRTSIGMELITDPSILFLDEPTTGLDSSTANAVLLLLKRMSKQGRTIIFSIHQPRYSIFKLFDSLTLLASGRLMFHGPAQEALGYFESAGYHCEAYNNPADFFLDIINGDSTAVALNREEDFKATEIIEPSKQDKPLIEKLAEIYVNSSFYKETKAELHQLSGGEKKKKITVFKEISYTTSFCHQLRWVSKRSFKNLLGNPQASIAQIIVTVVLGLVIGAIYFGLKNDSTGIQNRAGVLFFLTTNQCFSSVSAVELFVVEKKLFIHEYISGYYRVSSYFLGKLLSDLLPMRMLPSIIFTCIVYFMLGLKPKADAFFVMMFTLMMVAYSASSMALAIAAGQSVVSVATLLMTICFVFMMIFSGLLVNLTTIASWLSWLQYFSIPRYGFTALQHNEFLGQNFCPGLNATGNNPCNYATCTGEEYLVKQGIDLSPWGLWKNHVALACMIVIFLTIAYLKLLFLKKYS
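Measure – % inhibition of efflux relative to nicardipine and DMSO · Test system – ABCG2 IgMXP3 and barcoded ABCB1 CCRF-Adr cell mix · Control set – nicardipine as high control, DMSO as low control · Compound – one concentration, 6.6 µM final · Signal – flow cytometry of retained JC-1 fluorescence · Timing – 10 min exposure at 25 °C with rotation, no wash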
ABCB1 inh: inhibitors of human ABCB1 transporter, ABCG2 counter-screen. P08183. CCRF-Adr cells, JC-1 efflux, flow cytometry. inhibition, % at 6.6 µM. actives 0.067% (n = 190,000). AID 1326; in the data active means inhibition above about 40%;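 further: higher value means more JC-1 retained so stronger ABCB1 efflux block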
FLuc inh counter: inhibits firefly luciferase, flagging false hits in luciferase inhibition screens; ATPLite firefly luciferase biochemical luminescence, 10 min; inhibition, % at 10 µM; actives 1.5% (n = 200,000);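 active means inhibition above about 50% when tested at 10 µM, limit read from the data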
Redox H2O2 prof: compounds producing H2O2 with reducing agent – biochemical, NIH compound library profiling, artefact control for MLSCN library redox annotation, primary screen; activation, % at 10 µM; DTT-dependent redox cycling H2O2, phenol red/HRP absorbance; 100% = 100 µM peroxide control, 0% = buffer; AID 878; actives 0.03% (n = 200,000);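 active means activation of at least 50% relative to the plate's high and low controls in the primary single-dose screen; inactive means activation below 50%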;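 further: compound incubated with DTT at 0.8 mM final as the reducing agent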
Measles CPE: protection of cells from measles virus. actives 1.5% (n = 140,000). AID 841. protection (pct of control), % at 4 µM. Measles virus-infected cells, CPE protection, absorbance; in the data active means protection mostly above about 24%, no sharp cut-off; inactive means mostly below about 26%
Of the large screens only hits and unclear results are named; the others gave an inactive call. Most compounds without a hit are left out; they make up all but 2.7% or so of the library.

COc1ccc(/C=N/Nc2nnc(-c3ncc[nH]3)c3ccccc23)cc1	FLuc inh counter 72
CCOC(=O)Cc1csc(N)n1	none
COc1ccc(S(=O)(=O)CC2(O)CCN(C(=O)C(C)(C)C)CC2)cc1	none (no result: Measles CPE)
COc1ccc(/C=C/C(=O)c2ccc(OC)cc2OC)cc1	none (no result: Measles CPE)
O=C(NCCCn1ccnc1)Nc1cccc2ccccc12	Measles CPE 25.9
Cc1[nH]n(C(N)=S)c(=O)c1N=Nc1cc(-c2ccc(Br)cc2)[nH]n1	FLuc inh counter 56 (no result: Measles CPE)
Cn1c(C(=O)NCc2cccs2)cc2oc3ccccc3c21	Measles CPE 48
N#C/C(=C/c1ccc(N2CCOCC2)o1)C(=O)Nc1ccccc1	FLuc inh counter 55 (no result: Measles CPE)
C/C(=N\Nc1ncc(Cl)cc1Cl)c1ccccn1	FLuc inh counter 94.4 (no result: Measles CPE)
C(=N\Nc1ncnc2ccccc12)/c1ccccc1	FLuc inh counter 74 (no result: Measles CPE)
COC(=O)[C@@H]1C2CCC(C(=O)Nc3ccccc3)(CC2)[C@@H]1C(=O)OC	Measles CPE 48
CN(C)c1ccc(/C=C2/NC(=O)NC2=O)cc1	FLuc inh counter 73
C/C(=N\Nc1cccc2cccnc12)c1ccccn1	FLuc inh counter 87.1 (no result: Measles CPE)
CCOCN(C(=O)Cn1cnc2ccccc21)c1c(C)cccc1CC	none (no result: Measles CPE)
Cc1cc(C)c(-c2cc(C)nc3ncnn23)c(C)c1	none (no result: Measles CPE)
COc1ccc(-c2cn3cccnc3n2)cc1NS(=O)(=O)c1ccccc1	none (no result: Measles CPE)
CCCC(=O)Nc1c(C(=O)OCC)[nH]c2ccccc12	Measles CPE 39.3
COc1cc(C(=O)Nc2ccccn2)cc(OC)c1OC	none
C/C(CC1CC(COCCC(C)C)OC1=O)=N\NC(N)=S (configuration not stated)	none
Nc1[nH]c(N=NC(=O)c2ccccc2O)c2ccccc12	FLuc inh counter 85.4
CC1(C)c2ssc(=S)c2-c2ccccc2N1C(=O)CSC1=NCCS1	Measles CPE 37.5
COc1cc(/C=N/OCC(=O)NC23CC4CC(CC(C4)C2)C3)ccc1OCc1ccccc1	Measles CPE 49.0
CCOc1ccc(C(=O)/C=C/c2ccc(SC)cc2)cc1	none
O=C(O/N=C/c1ccc2c(c1)OCO2)c1ccccc1Cl	FLuc inh counter 69.5
O=C(N/N=C/c1c[nH]c2ccc(Br)cc12)c1ccncc1	Measles CPE 29
O=C(O)C1CCCN1C(=O)Nc1ccccc1 (configuration not stated)	none
Cc1ccc(S(=O)(=O)N2CCCC2C(=O)NCc2ccc3c(c2)OCO3)cc1 (configuration not stated)	none (no result: Measles CPE)
CNCCCCOc1ccccc1Cc1ccccc1	none (no result: ABCB1 inh, Redox H2O2 prof, Measles CPE)
CC(C)(C)Cc1nnc(NC(=O)Cc2cccs2)s1	none (no result: Measles CPE)
C=CCN=c1scc(-c2ccccc2)n1/N=C/c1ccccn1	Measles CPE 50
COCCn1c(-c2cccc([N+](=O)[O-])c2)nc2c1c(=O)[nH]c(=O)n2Cc1ccccc1	Measles CPE 27
COc1cc(CCN2C(=O)N[C@@H](CCc3ccccc3)C(C(C)=O)=C2C)cc(OC)c1OC	Measles CPE 28.8
CC(C)n1c(SCC(=O)NCc2ccco2)nc2c1c(=O)n(C)c(=O)n2C	none
COc1ccc2oc(-c3ccco3)cc(=O)c2c1	FLuc inh counter 58.8 (no result: Measles CPE)
CCOc1ccc2nc(NC(=O)CSc3nnc(-c4ccncc4)n3CC3CCCO3)sc2c1 (configuration not stated)	FLuc inh counter 67.6 (no result: ABCG2 inh, ABCB1 inh, Redox H2O2 prof, Measles CPE)
CCN=c1scc(-c2ccccc2)n1/N=C/c1ccccn1	FLuc inh counter 74, Measles CPE 62
c1ccc2[nH]c(N3CCOCC3)nc2c1	none
Cn1c(CCNC(=O)c2ccccc2F)nnc1SCC(=O)Nc1ccccc1F	none (no result: Measles CPE)
CCOc1ccc2nc3c(cc2c1)CN(CCOC)C(=NC)S3	Measles CPE 29.3
COc1ccc(C(=O)Nn2c(SCC(=O)c3ccc(Cl)cc3)nc3ccccc3c2=O)cc1	Measles CPE 84
O=C(Cc1ccccc1F)Nc1nc(-c2cccnc2)cs1	none (no result: Measles CPE)
COc1cccc(OCC(=O)O/N=C(\N)c2ccc(OC)c(OC)c2)c1	none
CCN=C1Sc2nc3ccc(OCC)cc3cc2CN1CCOC	none
N#CC1=C(N)OC2=C(CCc3ccccc32)C1c1ccccc1 (configuration not stated)	none
Cc1ccc(-c2nnc(-c3ccccc3)o2)cc1	FLuc inh counter 66.8
O=C(CN1CCN(c2ccccc2)CC1)Nc1ccccc1Cl	none (no result: Measles CPE)
CCN(CC)c1ccc(/C=N/N2CCN(Cc3ccccc3)CC2)cc1	none (no result: Measles CPE)
COc1ccc(CCn2cnc(=O)c(C#N)c2C)cc1OC	none (no result: Measles CPE)
NS(=O)(=O)c1cccc(NC(=O)CCS(=O)(=O)c2ccc(Cl)cc2)c1	none (no result: Measles CPE)
CCn1c(-c2cc(-c3ccc(C)c(C)c3)nc3ccccc23)n[nH]c1=S	FLuc inh counter 53.0 (no result: Measles CPE)
Cc1ccc(NC(=O)N2N=C(c3ccc(F)cc3)CC2c2ccc(F)cc2)cc1 (configuration not stated)	none
COc1cc(/C=N/O)ccc1OCc1ccc(Cl)cc1	none (no result: Measles CPE)
CC(C)(C)NC(=O)COC(=O)c1ccc(Cl)nc1	none (no result: Measles CPE)
CCOC(=O)Nc1ccc(NC(=O)c2ccccc2F)cc1	none (no result: Measles CPE)
Clc1ccccc1-c1nnc(-c2ccc3c(c2)OCO3)o1	FLuc inh counter 80 (no result: Measles CPE)
Cc1c(C#N)c(NC(=O)CCl)n(Cc2ccccc2)c1C	none (no result: Measles CPE)
O=C(NC(c1ccccc1)c1c(O)ccc2ccccc12)c1ccccc1Cl (configuration not stated)	none
Cc1nn(-c2ccccn2)c(C)c1Oc1ccccc1O	none
NC(=O)C1C(c2ccccc2)=C1c1ccccc1	Measles CPE 56.8
CC(C)CNC(=O)COc1ncnc2sccc12	none (no result: Measles CPE)
CC(=O)N/N=C/c1c(C)[nH]n(-c2ccccc2)c1=O	none (no result: Measles CPE)
O=C1c2ccccc2C(=O)C1Cc1cccc2ccccc12	none
O=C(Nc1ccccn1)c1onc2c1CCCC2	FLuc inh counter 87
Cc1nc2ncnn2c(N2CCN(C(c3ccccc3)c3ccccc3)CC2)c1C	Measles CPE 53
O=C(O)c1ccc(N/N=C/c2ccc3c(c2)OCO3)cc1	FLuc inh counter 61 (no result: Measles CPE)
Cc1nc(-c2coc3cc(O)c(C)cc3c2=O)cs1	FLuc inh counter 82.7
CCN(CC)C(=O)C1CCCN(C(=O)Nc2ccccc2)C1 (configuration not stated)	Measles CPE 35
N#CCCN(C(=O)COc1ccc(C#N)cc1)c1ccc(F)cc1	none (no result: Measles CPE)
CCOc1ccc(NC(=O)Nc2ccccc2C(N)=O)cc1	FLuc inh counter 93 (no result: Measles CPE)

Screening data as filed in PubChem BioAssay.
